Compound activity: PubChem, several laboratories
Hits are enriched below; roughly 1.3% of the tested compounds scored in any of these assays.
DDE Tn6 FP inh: inhibitors of Tn6 peptide binding to human fibrin DD(E). P02675. 370,000 compounds, 0.21% hits. inhibition, % at 8.3 µM. AID 720509. Fibrin DD(E) TRITC-Tn6 fluorescence polarization displacement;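 active means inhibition above a per-campaign cutoff: mean of compounds within control limits plus 3 SD, cut at about 15% in these data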;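 further: 0% = median of all compound wells on the plate and 100% = blocking peptide control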
Target sequence (P02675 whole entry, looked up): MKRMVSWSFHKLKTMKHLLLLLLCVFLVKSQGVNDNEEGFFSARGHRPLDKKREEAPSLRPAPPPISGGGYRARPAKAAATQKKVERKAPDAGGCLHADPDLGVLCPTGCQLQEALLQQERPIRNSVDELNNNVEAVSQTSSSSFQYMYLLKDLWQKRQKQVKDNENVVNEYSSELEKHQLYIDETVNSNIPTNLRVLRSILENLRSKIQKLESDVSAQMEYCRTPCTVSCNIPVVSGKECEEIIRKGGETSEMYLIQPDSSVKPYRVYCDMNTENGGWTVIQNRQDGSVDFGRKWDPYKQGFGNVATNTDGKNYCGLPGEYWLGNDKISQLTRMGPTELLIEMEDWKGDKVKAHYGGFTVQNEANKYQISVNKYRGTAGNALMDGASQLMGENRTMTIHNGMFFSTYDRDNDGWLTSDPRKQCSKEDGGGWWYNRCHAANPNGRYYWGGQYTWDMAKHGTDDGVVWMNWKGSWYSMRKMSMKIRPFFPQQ
DDE Tn7 FP inh: inhibitors of Tn7 peptide binding to human fibrin DD(E); P02675; 370,000 compounds, 0.13% hits; FP displacement of FITC-Tn7 peptide from fibrin DD(E); 0% = median of compound wells per plate; inhibition, % at 8.3 µM;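 active means inhibition above the mean of compounds falling within the control limits plus 3 SD of them, cut at about 14% in these data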;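 further: 0% = plate median of compound wells and 100% = 10 µM Aha-Tn7 peptide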
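Measure: % inhibition scaled between sample-field median and high-control FP; Test system: human fibrin DD(E); Quantity: 2 µM final DD(E) protein; Doses: one dose, 8.3 µM nominal; Schedule: compound with protein 10 min, then 3 h after probe, room temperature; Detection: fluorescence polarization; Medium: Tris buffer with calcium and detergent, pH 7.8.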
CRFBP-R2 block: blocks CRF-induced signaling of the CRF-BP/CRF-R2 complex; HEK293 CRF-R2/CRF-BP, CRF-induced calcium fluorescence; inhibition, % at 11.8 µM; 350,000 compounds, 0.59% hits;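 active means inhibition of the ligand-induced calcium signal above about 50% at the single tested concentration, limit read from the data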
CRFR2-BP ag: agonists of human CRF-binding protein/CRF-R2 receptor complex; HEK293 CRF-R2/CRF-BP, calcium dye fluorescence (FLIPR); percent of saturating CRF peptide response; activation, % at 13.2 µM; 350,000 compounds, 0.46% hits;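 active means activation of at least 50%, plus an integration ratio under a set limit after plate pattern correction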;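 further: plate controls were neutral control wells without compound for no effect and CRF at EC100 for full effect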
* hit, by the source's call; / = no result given.

SMILES	DDE Tn6 FP inh	DDE Tn7 FP inh	CRFBP-R2 block	CRFR2-BP ag
COc1ccccc1/C=C/C(=O)N1CCOCC1	2	-6	85*	-5
O=C1C(Cl)=C(Nc2ccccc2O)C(=O)N1c1ccccc1	1	-2	7	3
COC(=O)C[C@H]1CC[C@@H]2[C@H](COc3ccc(NC(=O)c4cccc(F)c4)cc3C(=O)N2C)O1	-3	4	/	/
CC(=O)NC(Cc1ccc(C(C)C)cc1)C(=O)NC1CCN(C(=O)c2cccc(C)c2)CC1 (stereo not given)	0	1	53*	1
COc1ccc(OC)c(C(=O)Cn2nnc3ccccc3c2=O)c1	3	2	-19	1
COC1=C[C@H](C(=O)N[C@H]2CCCC[C@@H]2NC(C)=O)[C@@]2(C)Cc3ccccc3[C@H]2CC1=O	-5	4	/	/
COc1ccc(CCn2c(C3CCCCC3)nc3c(c(=O)c4ccccc4n3C)c2=O)cc1	-8	4	-17	62*
Cc1cc(NC(=O)Cn2nc3c(cc2=O)CCCC3)ccc1Br	-8	0	55*	0
Oc1sc(C=Nc2ccccc2)c2ccccc12	0	-5	-228	123*
CN1CCN(CC(=O)Nc2cc(N(C)C)nc3ccccc23)CC1	-3	4	58*	-2
CCOc1cc(/C=C/C(=O)c2ccc(OC)c(CN3CCOCC3)c2)cc(Br)c1O	-4	-1	-61	58*
O=C1C2C3C=CC(C3)C2C(=O)N1c1ccc2ccccc2n1 (stereo not given)	6	6	10	-1
O=C(CSc1nnc(COc2ccccc2)n1Cc1ccco1)Nc1ccc2c(c1)OCO2	-1	-3	/	/
NC(=O)c1cc2ccc(O)cc2oc1=NCc1ccccc1	-1	-7	-351	319*
NC(=S)N/N=C/c1ccc(-c2ccc(SC(F)F)cc2)o1	-3	3	58*	0
Cc1cccc(NC2=C(NCCO)C(=O)c3ccccc3C2=O)c1	9	3	3	-2
Cc1cccc(C(=O)Nc2nc3ncccn3c2-c2ccc(C(F)(F)F)cc2)c1	2	-4	/	/
CN(CCC#N)c1ccc(/C=C(\C#N)c2ccccn2)cc1	31*	4	11	2
CCOC(=O)C1CN(S(=O)(=O)c2ccccc2)C1	3	-1	18	-3
COc1ccc(CNC(=O)c2cc3c(C)nc4ccccc4c3o2)c(OC)c1	/	/	58*	-6
CC(Nc1ccc(Br)cc1)C(=O)Nc1cccc(S(=O)(=O)N2CCOCC2)c1 (stereo not given)	-9	1	90*	2
CCN(Cc1cc(=O)n2cc(Cl)c(C)c(Cl)c2n1)Cc1nc2ccccc2c(=O)[nH]1	-5	-3	0	2
O=C(NCc1ccc(F)c(F)c1)C1CCC(CNS(=O)(=O)c2cccc3cccnc23)CC1 (stereo not given)	1	3	/	/
O=c1[nH]c(=O)n(-c2ccccc2)c2c1C(C(F)(F)F)(C(F)(F)F)N=C(CCC1CCCCC1)N2	3	-2	-53	109*
C=Cn1cc[n+](CC(=O)c2ccc(Cl)cc2)c1	3	-2	117*	4
SMILES	DDE Tn6 FP inh	DDE Tn7 FP inh	CRFBP-R2 block	CRFR2-BP ag
Cc1cc(C)c2nc(NC(=O)c3ccc([N+](=O)[O-])o3)sc2c1	13	1	6	0
CC(=O)Nc1sc2c(c1-c1nc3ccccc3s1)CNC2	0	5	/	/
Cc1ccc(CN2CCCCC(NC(=O)c3ccc(C)cc3)C2=O)cc1 (stereo not given)	4	12	/	/
CCOc1ccc(C(=O)Nc2c3c(nn2-c2ccc(C)cc2)CS(=O)C3)cc1OCC (stereo not given)	8	-6	-1	-2
O=C(NCc1cn2ccccc2n1)C1CCC(=O)N(Cc2ccccc2F)C1 (stereo not given)	2	1	61*	0
CCCCCCc1cc2cc(C(=O)OCC)c(=O)oc2cc1O	-6	11	-15	21
N#C/C(=C/c1ccc(N2CCCCC2)o1)C(=O)Nc1ccc2ccccc2c1	14	-10	-204	207*
Cc1csc(=Nc2ccccc2)n1Cc1ccco1	-2	-1	53*	-12
N#CNC(=Nc1cccc(F)c1)SCc1ccccc1F	-6	2	85*	48
C=CCN(c1ccccc1)S(=O)(=O)c1cccc(C(=O)OCC(=O)NCCOC)c1	-2	-5	55*	-2
CCOc1ccc(N=Nc2c(=O)[nH]n3c(=O)c4c([nH]c23)CCCC4)cc1	1	2	51*	-6
CC(=O)Nc1sc(/C(C#N)=C\c2cccc(Cl)c2)nc1-c1ccc(C)cc1	3	-5	-405	319*
COCCn1nnnc1C(c1ccccc1)N1CCN(c2ccccc2)CC1 (stereo not given)	-12	-3	52*	-2
Cc1noc(C)c1COC(=O)c1cc(C)n(-c2ccccc2)c1C	0	-1	50*	0
COc1ccc(NC(=O)/C(C#N)=C/c2ccc(Br)o2)cc1	5	5	-18	1
COc1ccc2[nH]c(=O)c(CN(C(=O)c3ccncc3)C(C)C)cc2c1	-7	-5	0	16
Cc1cc(NC(=O)Cn2nc(C(=O)O)c3ccccc3c2=O)ccc1Br	3	2	-1	0
Cn1nc([N+](=O)[O-])c(C(C#N)c2ccccn2)c(Cl)c1=O (stereo not given)	1	1	3	-2
N#Cc1c(-c2ccc(F)cc2)cc(-c2ccccc2)nc1SCC(=O)NCC(=O)O	1	-5	-11	62*
Cc1noc(NS(=O)(=O)c2ccc(NC(=O)CS(=O)(=O)c3ccccc3)cc2)c1C	-2	0	60*	-5
Cc1ccc(S(=O)(=O)NCc2ccccn2)c(C)c1C	2	-3	12	-3
Cc1ccc(C(=O)N(Cc2sccc2C)C2CCS(=O)(=O)C2)cc1 (stereo not given)	-1	-1	50*	-14
FC(F)(F)c1cccc(-c2nc3nc(Cl)c(Cl)nc3[nH]2)c1	/	/	38	81*
CC(C)Cn1cc(C(=O)N2CCC(C)CC2)c2c3ccccc3n(C)c2c1=O	2	1	50*	-2
CCC[C@H]1[C@@H](OC(=O)NCc2ccccc2)CC[C@@]23CCCN2C(=O)CCC[C@@H]13	-2	2	/	/
N#C/C(=C\c1ccc(N2CCOCC2)o1)c1ccccc1	1	4	35	6
COc1ccc(-c2c[n+]3c4n2CCCCC4=C(c2ccccc2)C3)cc1	2	9	52*	-4
CCOC(=O)C1=C(COC(=O)c2ccc3ccccc3c2O)NC(=O)NC1C (stereo not given)	-7	-11	-27	53*
